# Where “and” joins values, the source holds several entries; their conditions need not be identical. Equal entries are not always repeated.
# Test system: U2OS
# Assay: Multiplex assay against U2OS
# Assay type: toxicity, cell-based
# Conditions: human, number of replicates 2
# Method in brief: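 Live cells carried four stains from seeding: Hoechst33342, BioTracker Green Microtubule Cytoskeleton Dye, MitoTracker Red and Annexin V Alexa Fluor 680. They were imaged on a CQ1 microscope at 37°C and 5% CO2 after compound addition. Using CellPathfinder machine-learning gating, cells were split into Hoechst high-intensity objects or normal cells, normal cells into healthy, pyknosed or fragmented nuclei, and pyknosed cells into mitotic or apoptotic; tubulin, mitochondrial-mass and membrane-permeability phenotypes are per cents of healthy-nucleus cells.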
# [1] = 12 h, 1 µM, compound concentration 1 uM
# [2] = 12 h, 10 µM, compound concentration 10 uM
# [3] = 24 h, 1 µM, compound concentration 1 uM
# [4] = 24 h, 10 µM, compound concentration 10 uM
# [5] = 48 h, 1 µM, compound concentration 1 uM
# [6] = 48 h, 10 µM, compound concentration 10 uM
structure (smiles),measurement,setting,value
C[C@@H](OC[C@@]1(c2ccccc2)CC[C@]2(CCC(=O)N2)CN1)c1cc(C(F)(F)F)cc(C(F)(F)F)c1 [ROLAPITANT],Population Apoptotic (%),[1],20% and 40%
same,Population Fragmented Nuclei (%),[1],11% and 3%
same,Population Healthy Nuclei (%),[1],73% and 86%
same,Population Hoechst High Intensity Objects (%),[1],0%
same,Population Membrane Permeable-Phenotype (%),[1],4% and 1%
same,Population Mitochondria Different-Phenotype (%),[1],0%
same,Population Mitotic Cells (%),[1],80% and 59%
same,Population Normal (%),[1],100%
same,Population Pyknosed Nuclei (%),[1],14% and 9%
same,Population Tubulin-Different-Phenotype (%),[1],76% and 86%
same,Population Apoptotic (%),[2],37% and 50%
same,Population Healthy Nuclei (%),[2],85% and 71%
same,Population Hoechst High Intensity Objects (%),[2],0%
same,Population Membrane Permeable-Phenotype (%),[2],1% and 5%
same,Population Mitochondria Different-Phenotype (%),[2],0% and 5%
same,Population Mitotic Cells (%),[2],62% and 50%
same,Population Normal (%),[2],99% and 100%
same,Population Pyknosed Nuclei (%),[2],8% and 7%
same,Population Tubulin-Different-Phenotype (%),[2],87% and 30%
same,Population Apoptotic (%),[3],100% and 52%
same,Population Fragmented Nuclei (%),[3],7% and 2%
same,Population Healthy Nuclei (%),[3],90% and 87%
same,Population Hoechst High Intensity Objects (%),[3],0%
same,Population Membrane Permeable-Phenotype (%),[3],0% and 1%
same,Population Mitochondria Different-Phenotype (%),[3],0% and 1%
same,Population Normal (%),[3],100%
same,Population Pyknosed Nuclei (%),[3],2% and 9%
same,Population Tubulin-Different-Phenotype (%),[3],77% and 90%
same,Population Apoptotic (%),[4],48% and 50%
same,Population Healthy Nuclei (%),[4],89% and 77%
same,Population Hoechst High Intensity Objects (%),[4],0%
same,Population Membrane Permeable-Phenotype (%),[4],0% and 3%
same,Population Mitochondria Different-Phenotype (%),[4],0% and 3%
same,Population Mitotic Cells (%),[4],51% and 50%
same,Population Normal (%),[4],99% and 100%
same,Population Pyknosed Nuclei (%),[4],7% and 5%
same,Population Tubulin-Different-Phenotype (%),[4],91% and 35%
same,Population Apoptotic (%),[5],40% and 48%
same,Population Fragmented Nuclei (%),[5],5% and 1%
same,Population Healthy Nuclei (%),[5],87% and 92%
same,Population Hoechst High Intensity Objects (%),[5],0%
same,Population Membrane Permeable-Phenotype (%),[5],1%
same,Population Mitochondria Different-Phenotype (%),[5],0%
same,Population Mitotic Cells (%),[5],60% and 51%
same,Population Normal (%),[5],100% and 99%
same,Population Pyknosed Nuclei (%),[5],6% and 5%
same,Population Tubulin-Different-Phenotype (%),[5],87% and 91%
same,Population Apoptotic (%),[6],48% and 28%
same,Population Fragmented Nuclei (%),[6],2% and 7%
same,Population Healthy Nuclei (%),[6],90% and 78%
same,Population Hoechst High Intensity Objects (%),[6],0%
same,Population Membrane Permeable-Phenotype (%),[6],0% and 4%
same,Population Mitochondria Different-Phenotype (%),[6],0% and 4%
same,Population Mitotic Cells (%),[6],51% and 71%
same,Population Normal (%),[6],100%
same,Population Pyknosed Nuclei (%),[6],6% and 13%
CCCNc1ccc2ncc(-c3ccncc3)n2n1,Population Apoptotic (%),[1],60% and 74%
same,Population Healthy Nuclei (%),[1],58% and 81%
same,Population Hoechst High Intensity Objects (%),[1],0%
same,Population Membrane Permeable-Phenotype (%),[1],11% and 2%
same,Population Mitochondria Different-Phenotype (%),[1],11% and 0%
same,Population Mitotic Cells (%),[1],40% and 25%
same,Population Normal (%),[1],100%
same,Population Pyknosed Nuclei (%),[1],17% and 14%
same,Population Tubulin-Different-Phenotype (%),[1],76% and 86%
same,Population Apoptotic (%),[2],81% and 78%
same,Population Healthy Nuclei (%),[2],35% and 57%
same,Population Hoechst High Intensity Objects (%),[2],0% and 1%
same,Population Membrane Permeable-Phenotype (%),[2],6% and 8%
same,Population Mitochondria Different-Phenotype (%),[2],6% and 3%
same,Population Mitotic Cells (%),[2],18% and 22%
same,Population Normal (%),[2],100% and 98%
same,Population Pyknosed Nuclei (%),[2],24% and 33%
same,Population Tubulin-Different-Phenotype (%),[2],68% and 60%
same,Population Apoptotic (%),[3],66% and 87%
same,Population Healthy Nuclei (%),[3],71% and 89%
same,Population Hoechst High Intensity Objects (%),[3],0%
same,Population Membrane Permeable-Phenotype (%),[3],10% and 3%
same,Population Mitochondria Different-Phenotype (%),[3],3% and 1%
same,Population Mitotic Cells (%),[3],33% and 12%
same,Population Normal (%),[3],100% and 99%
same,Population Pyknosed Nuclei (%),[3],7%
same,Population Tubulin-Different-Phenotype (%),[3],76% and 88%
same,Population Apoptotic (%),[4],78% and 90%
same,Population Healthy Nuclei (%),[4],26% and 53%
same,Population Hoechst High Intensity Objects (%),[4],0% and 2%
same,Population Membrane Permeable-Phenotype (%),[4],16% and 7%
same,Population Mitochondria Different-Phenotype (%),[4],8% and 7%
same,Population Mitotic Cells (%),[4],21% and 9%
same,Population Normal (%),[4],100% and 97%
same,Population Pyknosed Nuclei (%),[4],31% and 33%
same,Population Tubulin-Different-Phenotype (%),[4],66% and 69%
same,Population Apoptotic (%),[5],57% and 66%
same,Population Healthy Nuclei (%),[5],71% and 88%
same,Population Hoechst High Intensity Objects (%),[5],0%
same,Population Membrane Permeable-Phenotype (%),[5],6% and 3%
same,Population Mitochondria Different-Phenotype (%),[5],6% and 2%
same,Population Mitotic Cells (%),[5],42% and 33%
same,Population Normal (%),[5],100%
same,Population Pyknosed Nuclei (%),[5],11% and 7%
same,Population Tubulin-Different-Phenotype (%),[5],69% and 86%
same,Population Apoptotic (%),[6],81% and 78%
same,Population Healthy Nuclei (%),[6],23% and 37%
same,Population Hoechst High Intensity Objects (%),[6],0% and 1%
same,Population Mitochondria Different-Phenotype (%),[6],23% and 8%
same,Population Mitotic Cells (%),[6],18% and 21%
same,Population Normal (%),[6],100% and 98%
same,Population Pyknosed Nuclei (%),[6],29% and 51%
same,Population Tubulin-Different-Phenotype (%),[6],46% and 62%
